The source of these data is ChEMBL document CHEMBL1150216, “Flavonol glycosides and steroidal saponins from the leaves of Cestrum nocturnum and their cytotoxicity” (J Nat Prod, 2001).

In one series the test system is HSC-2. Nature of the series: Cytotoxicity against human HSC2 cells after 24 by MTT assay. It is filed as functional. Particulars: read-out: LD50 (the source's name). In general terms: Tetrazolium assays rely on reduction of a dye to a coloured formazan, in cell work by metabolically active cells.
The nature of series [1]: Cytotoxicity against human HGF cells after 24 by MTT assay. In kind it is cell-based. Particulars: read-out: LD50 (the source's name). In outline: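 Primary human gingival fibroblasts from a healthy person's gingival biopsy, explant-cultured in α-MEM with 30% FBS and antibiotics, used at passages 5–7. Cells were seeded at 6×10^3 into 96-well plates for 24 h, PBS-washed, and exposed to compound for 24 h. Viability was read by MTT (0.2 mg/mL, 4 h), DMSO lysis and A540, giving LD50 in µg/mL.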

≈ marks a conversion by molar mass, not a printed value.

Take `C[C@@H]1CC[C@@]2(OC1)O[C@H]1C[C@H]3[C@@H]4CC=C5C[C@@H](O[C@@H]6O[C@H](CO)[C@H](O[C@@H]7O[C@H](CO)[C@@H](O)[C@H](O[C@@H]8OC[C@@H](O)[C@H](O)[C@H]8O)[C@H]7O[C@@H]7O[C@H](CO)[C@@H](O)[C@H](O)[C@H]7O)[C@H](O)[C@H]6O)[C@H](O)C[C@]5(C)[C@H]4CC[C@]3(C)[C@H]1[C@@H]2C`: the figures for the CC50 (in the series on HSC-2; in series [1]) were 12 mg/L (≈ 11.4 µM) and 37 mg/L (≈ 35.3 µM), respectively.

Take `C[C@@H]1CC[C@@]2(OC1)O[C@H]1C[C@H]3[C@@H]4CC=C5C[C@@H](O[C@@H]6O[C@H](CO)[C@H](O[C@@H]7O[C@H](CO)[C@@H](O)[C@H](O[C@@H]8OC[C@@H](O)[C@H](O)[C@H]8O)[C@H]7O[C@@H]7O[C@H](CO)[C@@H](O)[C@H](O[C@@H]8O[C@H](CO)[C@@H](O)[C@H](O)[C@H]8O)[C@H]7O)[C@H](O)[C@H]6O)[C@H](O)C[C@]5(C)[C@H]4CC[C@]3(C)[C@H]1[C@@H]2C`: the CC50 in the series on HSC-2 came out at 2.7 mg/L (≈ 2.23 µM); in series [1] it was 31 mg/L (≈ 25.6 µM).

With `C[C@@H]1CC[C@@]2(OC1)O[C@H]1C[C@H]3[C@@H]4CC=C5C[C@@H](O[C@@H]6O[C@H](CO)[C@@H](O[C@@H]7O[C@@H](C)[C@H](O[C@@H]8O[C@@H](C)[C@H](O)[C@@H](O)[C@H]8O)[C@@H](O)[C@H]7O)[C@H](O)[C@H]6O[C@@H]6O[C@@H](C)[C@H](O)[C@@H](O)[C@H]6O)[C@H](O)C[C@]5(C)[C@H]4CC[C@]3(C)[C@H]1[C@@H]2C`, the CC50 with HSC-2 came to 5.5 mg/L (≈ 5.33 µM); in series [1], 9.1 mg/L (≈ 8.82 µM).

As for `C[C@@H]1CC[C@@]2(OC1)O[C@H]1C[C@H]3[C@@H]4CC=C5C[C@@H](O[C@@H]6O[C@H](CO)[C@H](O[C@@H]7O[C@H](CO)[C@@H](O)[C@H](O[C@@H]8OC[C@@H](O)[C@H](O)[C@H]8O)[C@H]7O[C@@H]7O[C@H](CO)[C@@H](O)[C@H](O)[C@H]7O)[C@H](O)[C@H]6O)[C@H](O)C[C@]5(C)[C@H]4CC[C@]3(C)[C@@]1(O)[C@@H]2C`, the results for the CC50 (in the series with HSC-2; in series [1]) were 13 mg/L (≈ 12.2 µM) and 58 mg/L (≈ 54.5 µM), respectively.

Regarding `C[C@@H]1CC[C@@]2(OC1)O[C@H]1[C@@H](O)[C@H]3[C@@H]4CC=C5C[C@@H](O[C@@H]6O[C@H](CO)[C@H](O[C@@H]7O[C@H](CO)[C@@H](O)[C@H](O[C@@H]8OC[C@@H](O)[C@H](O)[C@H]8O)[C@H]7O[C@@H]7O[C@H](CO)[C@@H](O)[C@H](O[C@@H]8O[C@H](CO)[C@@H](O)[C@H](O)[C@H]8O)[C@H]7O)[C@H](O)[C@H]6O)[C@H](O)C[C@]5(C)[C@H]4CC[C@]3(C)[C@H]1[C@@H]2C`, the CC50 in the series on HSC-2 came to 4.4 mg/L (≈ 3.59 µM); in series [1], 22 mg/L (≈ 17.9 µM).

As for `C[C@@H]1CC[C@@]2(OC1)O[C@H]1C[C@H]3[C@@H]4CC=C5C[C@@H](O[C@@H]6O[C@H](CO)[C@H](O[C@@H]7O[C@H](CO)[C@@H](O)[C@H](O[C@@H]8OC[C@@H](O)[C@H](O)[C@H]8O)[C@H]7O[C@@H]7O[C@H](CO)[C@@H](O)[C@H](O[C@@H]8O[C@H](CO)[C@@H](O)[C@H](O)[C@H]8O)[C@H]7O)[C@H](O)[C@H]6O)[C@H](O)C[C@]5(C)[C@H]4CC[C@]3(C)[C@@]1(O)[C@@H]2C`, the CC50 amounted to 5.5 mg/L (≈ 4.48 µM) in the series on HSC-2 and 34 mg/L (≈ 27.7 µM) in series [1].

On to `C[C@@H]1O[C@@H](OC[C@H]2O[C@@H](Oc3c(-c4ccc(O)cc4)oc4cc(O)cc(O)c4c3=O)[C@H](O[C@@H]3OC[C@@H](O)[C@H](O)[C@H]3O)[C@@H](O)[C@@H]2O)[C@H](O)[C@H](O)[C@H]1O` [CAMELLIASIDE B], for which the CC50 (in the series with HSC-2; in series [1]) was over 400 mg/L throughout.

Turning to `C[C@@H]1CC[C@@]2(OC1)O[C@H]1C[C@H]3[C@@H]4CC=C5C[C@@H](O[C@@H]6O[C@H](CO)[C@@H](O[C@@H]7O[C@@H](C)[C@H](O[C@@H]8O[C@@H](C)[C@H](O)[C@@H](O)[C@H]8O)[C@@H](O)[C@H]7O)[C@H](O)[C@H]6O[C@@H]6O[C@@H](C)[C@H](O)[C@@H](O)[C@H]6O)CC[C@]5(C)[C@H]4CC[C@]3(C)[C@H]1[C@@H]2C` [PENNOGENIN RAHAMNOSYL CHACOTRIOSIDE], the CC50 in the series on HSC-2 worked out at 2 mg/L (≈ 1.97 µM); in series [1] it was 2.8 mg/L (≈ 2.76 µM).
